Test [1] addresses 5-hydroxytryptamine receptor 3A (Homo sapiens, UniProt P46098). The experiment in a line: Binding affinity to 5HT3 receptor.
In test [2] the target is Sodium-dependent serotonin transporter (Homo sapiens, UniProt P31645). The test is described as follows: Binding affinity to serotonin uptake transporter.
The target of test [3] is T1, 5-hydroxytryptamine receptor 2A (Homo sapiens, UniProt P28223). The experiment in a line: Binding affinity to human 5HT2A receptor expressed in human A549 cells. As to conditions: for Bmax: tested as the 3H-labelled form. It is filed as cell-based. The essentials:
(§1)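 Incubated 60 min at 25 °C in 50 mM Tris, 4 mM MgCl2, pH 7.4, with 1% BSA. Nonspecific defined by 10 μM cinanserin; filtration and scintillation counting.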

Another test deals with D(3) dopamine receptor (Homo sapiens, UniProt P35462). The experiment in a line: Binding affinity to dopamine D3 receptor.
For test [4], the target named is 5-hydroxytryptamine receptor 2B (Homo sapiens, UniProt P41595). The experiment in a line: Binding affinity to 5HT2B receptor.
Test [5] has as its target 5-hydroxytryptamine receptor 5A (Homo sapiens, UniProt P47898). The experiment in a line: Binding affinity to 5HT5A receptor.
The next test addresses D(1B) dopamine receptor (Homo sapiens, UniProt P21918). The test is described as follows: Binding affinity to dopamine D5 receptor.
In test [6] the target is Muscarinic acetylcholine receptor M2 (Homo sapiens, UniProt P08172). The experiment in a line: Binding affinity to muscarinic M2 receptor.
For test [7], the target named is 5-hydroxytryptamine receptor 6 (Homo sapiens, UniProt P50406). The experiment in a line: Binding affinity to 5HT6 receptor.
The target in test [8] is 5-hydroxytryptamine receptor 1B (Homo sapiens, UniProt P28222). The test is described as follows: Binding affinity to 5HT1B receptor.
The target in test [9] is 5-hydroxytryptamine receptor 1A (Homo sapiens, UniProt P08908). The experiment in a line: Binding affinity to 5HT1A receptor.
In test [10] the target is Delta-type opioid receptor (Homo sapiens, UniProt P41143). The experiment in a line: Binding affinity to delta opioid receptor.
Test [11] concerns the target 5-hydroxytryptamine receptor 2C (Homo sapiens, UniProt P28335). The experiment in a line: Binding affinity to 5HT2C receptor.
Test [12] has as its target Muscarinic acetylcholine receptor M3 (Homo sapiens, UniProt P20309). The experiment in a line: Binding affinity to muscarinic M3 receptor.
In test [13] the target is 5-hydroxytryptamine receptor 1E (Homo sapiens, UniProt P28566). The test is described as follows: Binding affinity to 5HT1E receptor.
Test [14] addresses Kappa-type opioid receptor (Homo sapiens, UniProt P41145). The experiment in a line: Binding affinity to kappa opioid receptor.
For the next test, the target named is Mu-type opioid receptor (Homo sapiens, UniProt P35372). The test is described as follows: Binding affinity to mu opioid receptor.
The next test addresses Histamine H1 receptor (Homo sapiens, UniProt P35367). The experiment in a line: Binding affinity to histamine H1 receptor.
The target of test [15] is T1, 5-hydroxytryptamine receptor 2A. The experiment in a line: Binding affinity to human 5HT2A receptor expressed in human HEK293 cells. Format: cell-based. The conditions noted are these: for Bmax: tested as the 3H-labelled form. An outline of the steps: as §1
The target of test [16] is Muscarinic acetylcholine receptor M4 (Homo sapiens, UniProt P08173). The test is described as follows: Binding affinity to muscarinic M4 receptor.
The next test concerns the target D(2) dopamine receptor (Homo sapiens, UniProt P14416). The test is described as follows: Binding affinity to dopamine D2 receptor.
For test [17], the target named is Muscarinic acetylcholine receptor M5 (Homo sapiens, UniProt P08912). The experiment in a line: Binding affinity to muscarinic M5 receptor.
Test [18] concerns the target Muscarinic acetylcholine receptor M1 (Homo sapiens, UniProt P11229). The test is described as follows: Binding affinity to muscarinic M1 receptor.
For test [19], the target named is Sodium-dependent dopamine transporter (Homo sapiens, UniProt Q01959). The experiment in a line: Binding affinity to dopamine uptake transporter.
The target in the next test is Histamine H2 receptor (Homo sapiens, UniProt P25021). The experiment in a line: Binding affinity to histamine H2 receptor.
Test [20] addresses Alpha-1A adrenergic receptor (Homo sapiens, UniProt P35348). The test is described as follows: Binding affinity to alpha 1A adrenergic receptor.
The target in a further test is Histamine H3 receptor (Homo sapiens, UniProt Q9Y5N1). The experiment in a line: Binding affinity to histamine H3 receptor.
The target in test [21] is 5-hydroxytryptamine receptor 7 (Homo sapiens, UniProt P34969). The test is described as follows: Binding affinity to 5HT7 receptor.
Another test has as its target D(1A) dopamine receptor (Homo sapiens, UniProt P21728). The test is described as follows: Binding affinity to dopamine D1 receptor.
Test [22] addresses 5-hydroxytryptamine receptor 1D (Homo sapiens, UniProt P28221). The test is described as follows: Binding affinity to 5HT1D receptor.
Test [23] deals with T1, 5-hydroxytryptamine receptor 2A. The test is described as follows: Displacement of [3H]INBMeO from human 5HT2A receptor expressed in human HEK293 cells. Format: cell-based. In general terms: Loss of bound radioactivity is the signal in a displacement assay; it reports binding, not function.
Test [24] shares this target. The test is described as follows: Displacement of [3H]INBMeO from human 5HT2A receptor expressed in human A549 cells. Format: cell-based.
For test [25] the target is unchanged. The experiment in a line: Displacement of [3H]ketanserin from human 5HT2A receptor expressed in human HEK293 cells. It is filed as cell-based.
Test [26] has the same target. The experiment in a line: Displacement of [3H]ketanserin from human 5HT2A receptor expressed in human A549 cells. It is filed as cell-based.

Some results are limits rather than exact numbers.

T1 sequence (P28223 whole entry): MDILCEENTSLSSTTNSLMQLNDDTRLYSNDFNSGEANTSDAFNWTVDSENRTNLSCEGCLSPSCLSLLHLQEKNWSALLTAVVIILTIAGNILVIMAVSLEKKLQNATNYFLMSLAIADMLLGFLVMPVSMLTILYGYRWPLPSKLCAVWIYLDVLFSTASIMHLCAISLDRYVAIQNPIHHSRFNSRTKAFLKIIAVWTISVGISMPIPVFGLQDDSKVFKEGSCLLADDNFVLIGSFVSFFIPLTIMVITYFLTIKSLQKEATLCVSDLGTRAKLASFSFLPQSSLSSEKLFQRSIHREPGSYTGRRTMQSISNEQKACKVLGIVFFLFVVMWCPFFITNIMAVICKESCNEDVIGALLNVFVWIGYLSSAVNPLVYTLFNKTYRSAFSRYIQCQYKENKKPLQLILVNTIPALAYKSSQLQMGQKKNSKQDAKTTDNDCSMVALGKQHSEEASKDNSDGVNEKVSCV
5-hydroxytryptamine receptor 5A, sequence (P47898 whole entry): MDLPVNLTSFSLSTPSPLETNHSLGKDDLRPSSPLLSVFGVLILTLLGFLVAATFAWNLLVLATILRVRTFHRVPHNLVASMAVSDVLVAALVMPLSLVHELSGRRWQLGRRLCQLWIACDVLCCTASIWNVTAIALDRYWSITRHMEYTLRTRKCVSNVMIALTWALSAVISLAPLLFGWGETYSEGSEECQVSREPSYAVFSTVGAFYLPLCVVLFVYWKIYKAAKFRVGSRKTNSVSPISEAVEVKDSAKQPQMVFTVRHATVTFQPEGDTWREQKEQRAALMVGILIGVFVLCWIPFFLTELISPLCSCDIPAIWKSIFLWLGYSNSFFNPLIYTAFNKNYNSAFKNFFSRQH
Alpha-1A adrenergic receptor, sequence (P35348 whole entry): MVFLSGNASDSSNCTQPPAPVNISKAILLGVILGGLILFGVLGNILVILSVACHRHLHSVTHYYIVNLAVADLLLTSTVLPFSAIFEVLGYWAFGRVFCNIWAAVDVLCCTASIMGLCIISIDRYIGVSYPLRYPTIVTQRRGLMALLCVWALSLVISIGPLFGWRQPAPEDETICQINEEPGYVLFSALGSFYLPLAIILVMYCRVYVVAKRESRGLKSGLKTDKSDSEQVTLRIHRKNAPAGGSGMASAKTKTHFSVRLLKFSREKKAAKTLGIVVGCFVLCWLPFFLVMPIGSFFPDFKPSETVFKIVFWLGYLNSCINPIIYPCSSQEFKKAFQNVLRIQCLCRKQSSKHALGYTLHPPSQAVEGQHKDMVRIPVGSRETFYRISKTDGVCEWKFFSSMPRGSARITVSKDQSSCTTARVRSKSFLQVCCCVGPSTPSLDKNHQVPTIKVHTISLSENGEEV
Muscarinic acetylcholine receptor M5, sequence (P08912 whole entry): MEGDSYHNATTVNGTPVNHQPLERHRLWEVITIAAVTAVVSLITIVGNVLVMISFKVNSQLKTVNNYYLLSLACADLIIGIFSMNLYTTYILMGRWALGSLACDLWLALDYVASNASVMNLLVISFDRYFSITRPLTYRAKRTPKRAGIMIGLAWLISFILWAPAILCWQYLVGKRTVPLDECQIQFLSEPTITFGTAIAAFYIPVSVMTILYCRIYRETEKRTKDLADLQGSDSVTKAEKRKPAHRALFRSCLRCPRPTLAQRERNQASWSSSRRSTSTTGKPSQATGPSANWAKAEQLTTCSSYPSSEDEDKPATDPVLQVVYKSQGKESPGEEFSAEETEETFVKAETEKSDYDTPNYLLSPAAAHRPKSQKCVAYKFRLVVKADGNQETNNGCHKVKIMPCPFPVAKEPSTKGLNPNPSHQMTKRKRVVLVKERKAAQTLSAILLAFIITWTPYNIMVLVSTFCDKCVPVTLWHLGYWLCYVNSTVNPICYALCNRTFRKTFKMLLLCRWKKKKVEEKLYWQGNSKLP
Histamine H1 receptor, sequence (P35367 whole entry): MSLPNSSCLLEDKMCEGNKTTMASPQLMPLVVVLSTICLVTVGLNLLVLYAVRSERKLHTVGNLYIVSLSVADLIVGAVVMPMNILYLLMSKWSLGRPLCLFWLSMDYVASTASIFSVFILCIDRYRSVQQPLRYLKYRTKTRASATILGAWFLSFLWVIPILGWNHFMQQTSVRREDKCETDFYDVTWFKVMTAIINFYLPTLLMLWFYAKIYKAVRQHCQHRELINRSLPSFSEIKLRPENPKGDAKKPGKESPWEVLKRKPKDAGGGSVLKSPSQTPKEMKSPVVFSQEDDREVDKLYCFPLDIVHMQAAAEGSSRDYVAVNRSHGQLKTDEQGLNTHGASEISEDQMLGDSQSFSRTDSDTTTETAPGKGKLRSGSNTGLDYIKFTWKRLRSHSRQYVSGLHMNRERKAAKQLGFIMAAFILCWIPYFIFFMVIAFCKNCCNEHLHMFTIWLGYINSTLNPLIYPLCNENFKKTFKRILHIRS
5-hydroxytryptamine receptor 1B, sequence (P28222 whole entry): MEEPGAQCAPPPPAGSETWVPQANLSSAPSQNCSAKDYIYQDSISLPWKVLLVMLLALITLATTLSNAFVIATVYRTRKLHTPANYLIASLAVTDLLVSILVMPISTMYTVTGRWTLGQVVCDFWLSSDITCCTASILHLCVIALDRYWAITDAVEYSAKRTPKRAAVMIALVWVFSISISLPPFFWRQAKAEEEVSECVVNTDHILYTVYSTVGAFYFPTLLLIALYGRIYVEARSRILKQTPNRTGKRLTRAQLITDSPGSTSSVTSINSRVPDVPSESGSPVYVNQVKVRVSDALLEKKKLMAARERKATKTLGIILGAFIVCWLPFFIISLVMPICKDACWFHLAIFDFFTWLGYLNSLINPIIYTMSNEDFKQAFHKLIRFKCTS
5-hydroxytryptamine receptor 6, sequence (P50406 whole entry): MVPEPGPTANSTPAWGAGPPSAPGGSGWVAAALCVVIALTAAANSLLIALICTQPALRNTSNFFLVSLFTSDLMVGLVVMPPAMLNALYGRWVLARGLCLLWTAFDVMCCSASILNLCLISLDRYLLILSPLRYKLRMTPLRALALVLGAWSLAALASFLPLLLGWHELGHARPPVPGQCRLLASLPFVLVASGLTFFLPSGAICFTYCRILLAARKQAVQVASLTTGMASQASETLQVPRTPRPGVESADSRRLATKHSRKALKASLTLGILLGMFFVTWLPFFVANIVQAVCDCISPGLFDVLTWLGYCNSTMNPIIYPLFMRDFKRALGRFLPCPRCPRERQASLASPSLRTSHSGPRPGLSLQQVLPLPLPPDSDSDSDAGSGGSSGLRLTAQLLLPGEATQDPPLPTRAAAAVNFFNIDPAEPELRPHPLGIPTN
Sodium-dependent dopamine transporter, sequence (Q01959 whole entry): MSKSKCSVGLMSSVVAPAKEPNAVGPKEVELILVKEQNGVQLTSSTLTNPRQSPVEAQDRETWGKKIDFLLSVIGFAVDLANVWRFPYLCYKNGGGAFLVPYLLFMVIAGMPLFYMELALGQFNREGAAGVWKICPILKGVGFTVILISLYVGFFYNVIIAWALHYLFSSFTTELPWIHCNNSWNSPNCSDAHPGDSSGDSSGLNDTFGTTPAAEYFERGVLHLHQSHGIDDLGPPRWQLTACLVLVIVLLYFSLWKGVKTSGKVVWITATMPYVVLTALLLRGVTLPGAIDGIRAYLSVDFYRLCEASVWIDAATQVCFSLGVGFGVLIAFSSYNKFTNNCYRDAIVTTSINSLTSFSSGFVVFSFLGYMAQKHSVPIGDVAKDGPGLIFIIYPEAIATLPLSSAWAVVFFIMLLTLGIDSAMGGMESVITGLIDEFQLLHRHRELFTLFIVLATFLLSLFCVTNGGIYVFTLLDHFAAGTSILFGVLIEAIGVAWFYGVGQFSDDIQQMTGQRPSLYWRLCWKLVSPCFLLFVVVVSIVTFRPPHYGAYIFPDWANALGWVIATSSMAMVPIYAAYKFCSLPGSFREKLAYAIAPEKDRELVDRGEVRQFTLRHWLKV
Mu-type opioid receptor, sequence (P35372 whole entry): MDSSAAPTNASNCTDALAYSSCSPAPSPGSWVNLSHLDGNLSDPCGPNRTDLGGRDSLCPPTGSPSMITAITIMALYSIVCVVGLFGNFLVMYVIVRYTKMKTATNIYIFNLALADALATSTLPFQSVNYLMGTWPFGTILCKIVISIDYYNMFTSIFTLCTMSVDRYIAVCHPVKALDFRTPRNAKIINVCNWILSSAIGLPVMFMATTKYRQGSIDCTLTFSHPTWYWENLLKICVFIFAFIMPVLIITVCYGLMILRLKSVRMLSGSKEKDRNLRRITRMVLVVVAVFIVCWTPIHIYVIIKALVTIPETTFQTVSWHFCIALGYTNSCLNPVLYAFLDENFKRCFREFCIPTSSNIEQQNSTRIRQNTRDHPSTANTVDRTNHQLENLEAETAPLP
Muscarinic acetylcholine receptor M3, sequence (P20309 whole entry): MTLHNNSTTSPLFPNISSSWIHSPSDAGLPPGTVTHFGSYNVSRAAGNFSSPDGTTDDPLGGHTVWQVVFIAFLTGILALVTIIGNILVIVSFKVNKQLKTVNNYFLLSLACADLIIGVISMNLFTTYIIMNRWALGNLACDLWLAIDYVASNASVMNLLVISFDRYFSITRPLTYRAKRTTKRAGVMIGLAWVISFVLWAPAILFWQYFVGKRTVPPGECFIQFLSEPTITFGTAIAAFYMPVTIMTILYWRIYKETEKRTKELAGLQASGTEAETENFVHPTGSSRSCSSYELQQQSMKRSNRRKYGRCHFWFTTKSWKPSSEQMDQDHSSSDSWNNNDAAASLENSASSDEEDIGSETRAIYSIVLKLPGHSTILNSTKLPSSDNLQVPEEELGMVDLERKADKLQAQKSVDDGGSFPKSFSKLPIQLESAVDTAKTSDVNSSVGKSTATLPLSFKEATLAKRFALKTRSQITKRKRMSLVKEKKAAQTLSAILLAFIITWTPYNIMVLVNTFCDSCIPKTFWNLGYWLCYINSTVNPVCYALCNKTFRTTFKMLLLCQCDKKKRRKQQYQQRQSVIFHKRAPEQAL

What is called Ki is the dissociation constant of the complex between target and ligand, obtained from inhibition or displacement. Higher therefore signals weaker binding. Broadly, the Kd is the equilibrium constant for the complex coming apart. High values mean a looser complex, low ones a tighter complex. For `[3H]C([3H])([3H])Oc1cc(I)c(OC)cc1CCNCc1ccccc1OC([3H])([3H])[3H]`, the Ki in [1] is more than 500 nM; in [2], more than 500 nM; at D(3) dopamine receptor, more than 500 nM; in test [4] it was 231 nM; in test [5], more than 500 nM; on D(1B) dopamine receptor, more than 500 nM. Also, the inhibition constant (Ki) in test [6] was more than 500 nM; in test [7] it was 73 nM; in [8], more than 500 nM; in test [9], more than 500 nM; in test [10], more than 500 nM; in test [11] it was 2 nM. In addition, the Ki in [12] was more than 500 nM; in [13], more than 500 nM; in [14], 288 nM; at Mu-type opioid receptor, 82 nM; at Histamine H1 receptor, 189 nM; in test [16] it was more than 500 nM. Moreover, the inhibition constant Ki (at D(2) dopamine receptor; in test [17]; in test [18]; in [19]; on Histamine H2 receptor; in [20]) was more than 500 nM in each case. The Ki (on Histamine H3 receptor; in test [21]; at D(1A) dopamine receptor; in test [22]) was more than 500 nM in each case. Moreover, the Kd is 0.097 nM in test [3] and 0.15 nM in [15].

Take `COc1cc(CCNCc2ccccc2OC)c(OC)cc1I`: the Bmax in test [3] was 480 fmol/mg; in test [15] it was 2210 fmol/mg.

`CN(C)CCCSc1ccccc1NC(=O)/C=C/c1ccccc1` [CINANSERIN]: the Ki was 22 nM in test [23], 24 nM in test [24], 13 nM in [25] and 17 nM in [26].

For `O=C(c1ccc(F)cc1)C1CCN(CCn2c(=O)[nH]c3ccccc3c2=O)CC1`, the Bmax in [3] is 890 fmol/mg; in [15], 3260 fmol/mg.

Source of the values: ChEMBL document CHEMBL1150367, “High specific activity tritium-labeled N-(2-methoxybenzyl)-2,5-dimethoxy-4-iodophenethylamine (INBMeO): a high-affinity 5-HT2A receptor-selective agonist radioligand” (Bioorg Med Chem, 2008).
